Test results as given in ChEMBL document CHEMBL3272139, “2,5-Bis(3,4-dimethoxybenzyl)cyclopentylamine, a peripheral dopamine blocking agent” (J Med Chem, 1978).
Active and inactive are the calls of the source.

Legend:
Mus musculus [1] = experiment: Reduction in apomorphine-induced sterotypic climbing in Swiss-Webster mouse at 0.1 mg/kg, ip administered 30 mins prior to apomorphine-challenge measured after 5 mins; assay type: functional, organism-based; parameters: dose 0.1 mg/kg
In short: (§1)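 Male Swiss–Webster mice (20–30 g) were dosed ip in 0.9% saline. Thirty minutes later they received apomorphine HCl, 1 mg/kg sc. Each mouse was placed in a wire-mesh cage and scored for vertical climbing after about 5 min of exploration, with two scores per animal averaged. Groups had 10 mice, compared with saline controls by two-tailed Student's t test.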

Canis familiaris [2] = experiment: Inhibition of norepinephrine-induced chronotropic effects in pentobarbital-anesthesized, morphine-premedicated, atropinized, right femoral artery and vein-cannulated mongrel dog up to 71 umol/kg; assay type: functional, organism-based; details: Canis lupus familiaris
Mus musculus [3] = experiment: Potentiation of apomorphine-induced sterotypic climbing in ip dosed Swiss-Webster mouse administered for 7 days; assay type: functional
Canis familiaris [4] = experiment: Cardiovascular activity in pentobarbital-anesthesized, morphine-premedicated, atropinized, right femoral artery and vein-cannulated mongrel dog assessed as time required for decrease in mean blood pressure at 2.4 umol/kg; assay type: ADME, organism-based, Canis lupus familiaris; details: in vivo
In short: (§2)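 Mongrel dogs atropinized (1 mg/kg) and checked for autonomic responsiveness with norepinephrine and N-isopropylnorepinephrine (0.1–0.2 µg/kg each). Drugs were given iv via an indwelling venous catheter in 2 mL 0.9% saline. Blood pressure and heart rate were recorded via an arterial catheter. Threshold dose was read from a linear plot of % fall in mean pressure against log dose.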

Canis familiaris [5] = species: Canis familiaris; experiment: Cardiovascular activity in pentobarbital-anesthesized, morphine-premedicated, atropinized, right femoral artery and vein-cannulated mongrel dog assessed as decrease in systolic pressure; assay type: ADME, organism-based, Canis lupus familiaris; details: in vivo; in short: as §2
Canis familiaris [6] = experiment: Cardiovascular activity in pentobarbital-anesthesized, morphine-premedicated, atropinized, right femoral artery and vein-cannulated mongrel dog at 95 to 120 umol/kg; assay type: ADME, organism-based, Canis lupus familiaris; details: in vivo
Canis familiaris [7] = experiment: Reduction in dopamine-induced depressor response in pentobarbital-anesthesized, morphine-premedicated, atropinized, right femoral artery and vein-cannulated mongrel dog assessed as half life of drug action at 6 ug/kg; assay type: functional, organism-based; details: Canis lupus familiaris
In short: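 Single atropinized dog given 6 µg/kg test drug iv. Residual blockade was measured every 5 min against a 5 µg/kg dopamine challenge. Half-life came from a linear plot of log residual blockade vs time.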

Canis familiaris [8] = experiment: Cardiovascular activity in pentobarbital-anesthesized, morphine-premedicated, atropinized, right femoral artery and vein-cannulated mongrel dog at 95 to 120 umol/kg in presence of propranolol; assay type: ADME, organism-based, Canis lupus familiaris; details: in vivo
Canis familiaris [9] = experiment: Cardiovascular activity in pentobarbital-anesthesized, morphine-premedicated, atropinized, right femoral artery and vein-cannulated mongrel dog assessed as decrease in mean blood pressure at 2.4 umol/kg relative to control; assay type: ADME, organism-based, Canis lupus familiaris; parameters: scale not given: the % may be the effect or the level left; details: in vivo; in short: as §2
Canis familiaris [10] = species: Canis familiaris; experiment: Reduction in dopamine-induced depressor response in pentobarbital-anesthesized, morphine-premedicated, atropinized, right femoral artery and vein-cannulated mongrel dog assessed as threshold dose required for reduction; assay type: functional, Canis lupus familiaris
Canis familiaris [11] = species: Canis familiaris; experiment: Cardiovascular activity in pentobarbital-anesthesized, morphine-premedicated, atropinized, right femoral artery and vein-cannulated mongrel dog assessed as threshold dose required for decrease in mean blood pressure; assay type: ADME, organism-based, Canis lupus familiaris; details: in vivo; in short: as §2
Canis familiaris [12] = experiment: Inhibition of N-isopropylnorepinephrine-induced blood pressure effects in pentobarbital-anesthesized, morphine-premedicated, atropinized, right femoral artery and vein-cannulated mongrel dog up to 71 umol/kg; assay type: functional, organism-based; details: Canis lupus familiaris
Canis familiaris [13] = experiment: Cardiovascular activity in pentobarbital-anesthesized, morphine-premedicated, atropinized, right femoral artery and vein-cannulated mongrel dog at 95 to 120 umol/kg in presence of haloperidol; assay type: ADME, organism-based, Canis lupus familiaris; details: in vivo
Canis familiaris [14] = experiment: Inhibition of norepinephrine-induced inotropic effects in pentobarbital-anesthesized, morphine-premedicated, atropinized, right femoral artery and vein-cannulated mongrel dog up to 71 umol/kg; assay type: functional, organism-based; details: Canis lupus familiaris
Mus musculus [15] = experiment: Potentiation of apomorphine-induced sterotypic climbing in Swiss-Webster mouse at 42.5 to 59.4 umol/kg, ip administered 30 mins prior to apomorphine-challenge measured after 5 mins; assay type: functional, organism-based; details: 47.5 to 59.4 umol/kg, in the assay text read “47.5 to 59.4 umol/kg” for “42.5 to 59.4 umol/kg”; in short: as §1
Canis familiaris [16] = experiment: Reduction in dopamine-induced depressor response in pentobarbital-anesthesized, morphine-premedicated, atropinized, right femoral artery and vein-cannulated mongrel dog at 12 to 17 umol/kg in presence of alpha-adrenergic blocker phenoxybenzamine; assay type: functional, organism-based; details: Canis lupus familiaris
In short: (§3)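 Atropinized mongrel dogs pretreated with phenoxybenzamine, 5 mg/kg, to remove the dopamine pressor action. Depressor response was evoked with dopamine, 3 µg/kg iv. Test drug was given iv in 2 mL saline. ED50 was taken from a linear plot of log dose vs % antagonism of the dopamine depressor effect.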

Canis familiaris [17] = experiment: Inhibition of norepinephrine-induced blood pressure effects in pentobarbital-anesthesized, morphine-premedicated, atropinized, right femoral artery and vein-cannulated mongrel dog up to 71 umol/kg; assay type: functional, organism-based; details: Canis lupus familiaris
Canis familiaris [18] = species: Canis familiaris; experiment: Reduction in dopamine-induced depressor response in pentobarbital-anesthesized, morphine-premedicated, atropinized, right femoral artery and vein-cannulated mongrel dog; assay type: functional, organism-based; details: Canis lupus familiaris; in short: as §3
Canis familiaris [19] = species: Canis familiaris; experiment: Cardiovascular activity in pentobarbital-anesthesized, morphine-premedicated, atropinized, right femoral artery and vein-cannulated mongrel dog assessed as decrease in diastolic pressure; assay type: ADME, organism-based, Canis lupus familiaris; details: in vivo; in short: as §2
Canis familiaris [20] = species: Canis familiaris; experiment: Reduction in dopamine-induced depressor response in pentobarbital-anesthesized, morphine-premedicated, atropinized, right femoral artery and vein-cannulated mongrel dog in presence of alpha-adrenergic blocker phenoxybenzamine; assay type: functional; details: Canis lupus familiaris; in short: as §3
Canis familiaris [21] = species: Canis familiaris; experiment: Cardiovascular activity in pentobarbital-anesthesized, morphine-premedicated, atropinized, right femoral artery and vein-cannulated mongrel dog assessed as vasodepression; assay type: ADME, organism-based, Canis lupus familiaris; details: in vivo; in short: as §2
Canis familiaris [22] = experiment: Inhibition of N-isopropylnorepinephrine-induced inotropic effects in pentobarbital-anesthesized, morphine-premedicated, atropinized, right femoral artery and vein-cannulated mongrel dog up to 71 umol/kg; assay type: functional, organism-based; details: Canis lupus familiaris
Canis familiaris [23] = experiment: Inhibition of N-isopropylnorepinephrine-induced chronotropic effects in pentobarbital-anesthesized, morphine-premedicated, atropinized, right femoral artery and vein-cannulated mongrel dog up to 71 umol/kg; assay type: functional, organism-based; details: Canis lupus familiaris
Canis familiaris [24] = experiment: Cardiovascular activity in pentobarbital-anesthesized, morphine-premedicated, atropinized, right femoral artery and vein-cannulated mongrel dog at 95 to 120 umol/kg in presence of metoclopramide; assay type: ADME, organism-based, Canis lupus familiaris; details: in vivo

Question: How did the Activity (Mus musculus [1]) turn out when `O=C(CCCN1CCC(O)(c2ccc(Cl)cc2)CC1)c1ccc(F)cc1` was run?
Answer: The Activity was “Active”.

Question: With `COc1ccc(CC2CCC(Cc3ccc(OC)c(OC)c3)C2N)cc1OC.Cl` (centres undefined) as the compound, how does the inhibition (Canis familiaris [2]) read?
Answer: Its inhibition is “inactive”.

Question: What about the Activity (Mus musculus [3]) of the same compound?
Answer: Its Activity is 5.94 µmol/kg.

Question: And the Time (Canis familiaris [4])?
Answer: Its Time is < 1 min.

Question: What about the Activity (Canis familiaris [5]) of the same compound?
Answer: The Activity was “Dose-dependent effect”.

Question: And the Activity (Canis familiaris [6])?
Answer: Its Activity is “Toxic”.

Question: And the T1/2 (Canis familiaris [7])?
Answer: The T1/2 was 18 min.

Question: And the Activity (Canis familiaris [8])?
Answer: The Activity was “Toxic”.

Question: What about the Activity (Canis familiaris [9]) of the same compound?
Answer: Its Activity is 10%.

Question: What about the Activity (Canis familiaris [10]) of the same compound?
Answer: The Activity was 0.7 µmol/kg.

Question: And the Activity (Canis familiaris [11])?
Answer: The Activity was 1.2 µmol/kg.

Question: And the inhibition (Canis familiaris [12])?
Answer: The inhibition was “inactive”.

Question: What about the Activity (Canis familiaris [13]) of the same compound?
Answer: Its Activity is “Toxic”.

Question: And the inhibition (Canis familiaris [14])?
Answer: The inhibition was “inactive”.

Question: And the Activity (Mus musculus [15])?
Answer: The Activity was “Active”.

Question: What about the Activity (Canis familiaris [16]) of the same compound?
Answer: Its Activity is “Active”.

Question: And the inhibition (Canis familiaris [17])?
Answer: Its inhibition is “inactive”.

Question: What about the Activity (Canis familiaris [18]) of the same compound?
Answer: The Activity was “Dose-dependent effect”.

Question: And the Activity (Canis familiaris [19])?
Answer: The Activity was “Dose-dependent effect”.

Question: What about the ED50 (Canis familiaris [20]) of the same compound?
Answer: The ED50 was 4 µmol/kg.

Question: And the Activity (Canis familiaris [21])?
Answer: The Activity was “Toxic”.

Question: And the inhibition (Canis familiaris [22])?
Answer: Its inhibition is “inactive”.

Question: What about the inhibition (Canis familiaris [23]) of the same compound?
Answer: The inhibition was “inactive”.

Question: And the Activity (Canis familiaris [24])?
Answer: The Activity was “Toxic”.
